Test results: ChEMBL document CHEMBL5352422, “Development of l-Dopa-containing diketopiperazines as blood-brain barrier shuttle” (Eur J Med Chem, 2022)
Converted amounts (≈) assume the structure as drawn. The source made the active and inactive calls. No cut-off for these calls is given here.

How the values were obtained:
[1] = Stability of the compound in stimulated gastric fluid at 40 mg/ml pepsin by measuring observed rate constant measured upto 60 mins by HPLC analysis; assay type: ADME; settings: simulated gi fluid, 1 h
Method in brief: (§1)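 USP simulated gastric fluid containing pepsin, preheated, in a 37 °C shaking water bath. Samples at 0, 15, 30 and 60 min were deproteinized with ice-cold acetonitrile containing 0.5% formic acid, centrifuged at 4 °C, filtered and analyzed by HPLC. Means of three experiments.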

[2] = Genotoxicity in human Lymphocyte assessed as sister chromatid exchange measured per cells at 500 nM incubated for 72 hrs giemsa staining based fluorescence method (reference value: 6.6 to 14.3); assay type: toxicity, cell-based; settings: 0.5 µM
[3] = Induction of DNA damage in Primary human whole blood cell assessed as total DNA damage score at 500 nM incubated for 24 hrs by Comet assay (reference value: 35.4 to 77.9); assay type: functional
[4] = Antioxidant activity against rat Cerebral cortex cell assessed as H2O2 equivalent of total oxidative stress at 100 nM incubated for 24 hrs (0.7 to 2.3 micromolequiv/L); assay type: functional, Cerebral cortex neuron
[5] = Antioxidant activity against rat Cerebral cortex cell assessed as trolox equivalent of total antioxidant capacity at 10 nM incubated for 24 hrs (14.7 to 27.5 mmolequiv/L ); assay type: functional, Cerebral cortex neuron
[6] = Stability of the compound in stimulated gastric fluid at 40 mg/ml pepsin by measuring half life measured upto 60 mins by HPLC analysis; assay type: ADME; settings: simulated gastric fluid with pepsin; method in brief: as §1
[7] = Antioxidant activity against rat Cerebral cortex cell assessed as trolox equivalent of total antioxidant capacity at 50 nM incubated for 24 hrs (14.7 to 27.5 mmolequiv/L ); assay type: functional, Cerebral cortex neuron
[8] = Stability of the compound in phosphate buffer assessed as chemical hydrolysis by measuring half life at pH 7.4; assay type: physicochemical
Method in brief: (§2)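 Chemical hydrolysis at 37 °C in hydrochloric acid buffer pH 1.2 or phosphate buffer pH 7.4. Remaining compound followed by HPLC with UV detection. t1/2 and k_obs are means of three experiments ± SD.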

[9] = Genotoxicity in human Lymphocyte assessed as micronuclei formation measured per 1000 cells at 10 nM incubated for 72 hrs giemsa staining based analysis (reference value: 4.5 to 17.9); assay type: toxicity, cell-based; settings: 0.01 µM
Method in brief: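 Human whole-blood lymphocyte cultures with phytohemagglutinin, incubated with compound for 72 h at 37 °C. Cytochalasin B added at 44 h. Cells fixed in ice-cold methanol/acetic acid 1:1, cytospun, Giemsa-stained. At least 1000 binucleated lymphocytes per concentration scored for micronuclei by one observer.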

[10] = Genotoxicity in human Lymphocyte assessed as sister chromatid exchange measured per cells at 50 nM incubated for 72 hrs giemsa staining based fluorescence method (reference value: 6.6 to 14.3); assay type: toxicity, cell-based; settings: 0.05 µM
[11] = Stability of the compound in stimulated intestinal fluid at 10 mg/ml pancreatin by measuring observed rate constant measured upto 180 mins by HPLC analysis; assay type: ADME; settings: simulated gi fluid, 3 h
Method in brief: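 USP simulated intestinal fluid containing pancreatin, in a 37 °C shaking water bath. Samples at 0, 60, 120 and 180 min were quenched with ice-cold acetonitrile containing 0.5% formic acid, centrifuged at 4 °C for 10 min, filtered and analyzed by HPLC. Means of three experiments ± SD.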

[12] = Induction of DNA damage in Primary human whole blood cell assessed as total DNA damage score at 50 nM incubated for 24 hrs by Comet assay (reference value: 35.4 to 77.9); assay type: functional
PC-12 = assay: Inhibition of MPP+ induced ROS production in rat PC-12 cells at 100 nM preincubated with compound for 24 hrs followed by MPP+ treatment for 24 hrs by DCFH-DA staining based fluorescence method; settings: time 48.0 hrs
[13] = Induction of DNA damage in Primary human whole blood cell assessed as 8-OH-dG adducts formation at 100 nM incubated for 24 hrs by […] (reference value: 0.12 to 2.21 pg/ml); assay type: functional
[14] = Induction of DNA damage in Primary human whole blood cell assessed as 8-OH-dG adducts formation at 50 nM incubated for 24 hrs by […] (reference value: 0.12 to 2.21 pg/ml); assay type: functional
[15] = Genotoxicity in human Lymphocyte assessed as sister chromatid exchange measured per cells at 250 nM incubated for 72 hrs giemsa staining based fluorescence method (reference value: 6.6 to 14.3); assay type: toxicity, cell-based; settings: 0.25 µM
[16] = Induction of DNA damage in Primary human whole blood cell assessed as 8-OH-dG adducts formation at 10 nM incubated for 24 hrs by […] (reference value: 0.12 to 2.21 pg/ml); assay type: functional
[17] = Antioxidant activity against Primary human whole blood cell assessed as trolox equivalent of total antioxidant capacity at 500 nM incubated for 24 hrs (19.3 to 32.5 mmolequiv/L ); assay type: functional
[18] = Cytotoxicity against Primary human whole blood cell at 10 to 500 nM incubated for 24 hrs by LDH assay; assay type: toxicity, cell-based; settings: 0.5 µM, dose 10-500 nM
Method in brief: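 Rat fetal cortical neuron or human whole-blood cultures treated 24 h at 37 °C with aqueous compound at 10–500 nM. LDH released into 100 µL of medium measured by kit as the rate of NAD+ reduction (lactate to pyruvate), absorbance increase at 490 nm. Mitomycin C 10^-7 M as positive control; four independent experiments.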

[19] = Solubility of the compound in water by HPLC-UV analysis; assay type: physicochemical
[20] = Induction of DNA damage in rat Cerebral cortex cell assessed as 8-OH-dG adducts formation at 250 nM incubated for 24 hrs by […] (reference value: 0.14 to 1.92 pg/ml); assay type: functional, Cerebral cortex neuron
[21] = Cytotoxicity against rat Cerebral cortex cell at 10 to 500 nM incubated for 24 hrs by MTT assay; assay type: toxicity, cell-based; settings: cerebral cortex neuron, 0.5 µM, dose 10-500 nM
Method in brief: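 Primary cultures (rat fetal cortical neurons; human whole-blood cultures with phytohemagglutinin) exposed to aqueous compound at 10–500 nM for 24 h at 37 °C. Then incubated with 0.7 mg/mL MTT for 30 min at 37 °C, formazan extracted with isopropanol/formic acid 95:5, read at 560 nm. Control formazan = 100% viability. Mitomycin C 10^-7 M as positive control; n = 4.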

[22] = Antioxidant activity against rat Cerebral cortex cell assessed as H2O2 equivalent of total oxidative stress at 500 nM incubated for 24 hrs (0.7 to 2.3 micromolequiv/L); assay type: functional, Cerebral cortex neuron
[23] = Antioxidant activity against Primary human whole blood cell assessed as trolox equivalent of total antioxidant capacity at 50 nM incubated for 24 hrs (19.3 to 32.5 mmolequiv/L ); assay type: functional
[24] = Genotoxicity in human Lymphocyte assessed as sister chromatid exchange measured per cells at 10 nM incubated for 72 hrs giemsa staining based fluorescence method (reference value: 6.6 to 14.3); assay type: toxicity, cell-based; settings: 0.01 µM
[25] = Antioxidant activity against rat Cerebral cortex cell assessed as trolox equivalent of total antioxidant capacity at 500 nM incubated for 24 hrs (14.7 to 27.5 mmolequiv/L ); assay type: functional, Cerebral cortex neuron
[26] = Induction of DNA damage in Primary human whole blood cell assessed as 8-OH-dG adducts formation at 250 nM incubated for 24 hrs by […] (reference value: 0.12 to 2.21 pg/ml); assay type: functional
[27] = Stability of the compound in phosphate buffer assessed as chemical hydrolysis by measuring observed rate constant at pH 7.4; assay type: physicochemical; method in brief: as §2

Kobs [1]	half-life [6]	half-life [8]	Kobs [11]	solubility [19]	SMILES	Activity [2]	Activity [3]	Activity [4]	Activity [5]	Activity [7]	Activity [9]	Activity [10]	Activity [12]	inhibition (PC-12)	Activity [13]	Activity [14]	Activity [15]	Activity [16]	Activity [17]	Activity [18]	also measured
0.031 h⁻¹	22.4 h	30.9 h	1.03 h⁻¹	323 µg/mL (≈ 795 µM)	C=CCSC[C@H]1NC(=O)[C@H](Cc2ccc(OC(C)=O)c(OC(C)=O)c2)NC1=O	7	36.1	0.7 umolequiv/L	15.1 mmolequiv/L	14.3 mmolequiv/L	4.7	6.7	35.7	Active	0.12 pg/mL	0.12 pg/mL	7.1	0.12 pg/mL	18.4 mmolequiv/L	Non-Toxic	Activity [20]: 0.15 pg/mL; Activity [21]: Non-Toxic; Activity [22]: 0.7 umolequiv/L; Activity [23]: 19.4 mmolequiv/L; Activity [24]: 6.8; Activity [25]: 14.9 mmolequiv/L; Activity [26]: 0.12 pg/mL; Kobs [27]: 0.022 h⁻¹
0.012 h⁻¹	57.1 h	47.5 h	0.198 h⁻¹	630 µg/mL (≈ 1560 µM)	C#CCSC[C@H]1NC(=O)[C@H](Cc2ccc(OC(C)=O)c(OC(C)=O)c2)NC1=O	6.9	36.3	0.6 umolequiv/L	14.7 mmolequiv/L	15.5 mmolequiv/L	4.6	6.8	35.8	Active	0.12 pg/mL	0.11 pg/mL	7.1	0.12 pg/mL	19.4 mmolequiv/L	Non-Toxic	Activity [20]: 0.14 pg/mL; Activity [21]: Non-Toxic; Activity [22]: 0.6 umolequiv/L; Activity [23]: 19.5 mmolequiv/L; Activity [24]: 6.5; Activity [25]: 14.8 mmolequiv/L; Activity [26]: 0.13 pg/mL; Kobs [27]: 0.015 h⁻¹
